According to ChEMBL document CHEMBL4130533, “Cytotoxic Cardiac Glycoside Constituents of Vallaris glabra Leaves” (J Nat Prod, 2017):

What was measured:
[1] = system: HeLa S3; test: Antiproliferative activity against human HeLaS3 cells by MTT assay; format: functional, cell-based
Summary of the method: (§1)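 Antiproliferative MTT (microculture tetrazolium) assay run by a previously reported protocol, giving IC50 values. Cell lines came from ATCC: HeLaS3 cervix adenocarcinoma (CCL-2.2), A549 lung carcinoma (CCL-185), HT-29 colorectal adenocarcinoma (HTB-38), and nontumorigenic normal African green monkey kidney Vero (CCL-81).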

[2] = system: A549; test: Antiproliferative activity against human A549 cells by MTT assay; format: functional, cell-based; summary of the method: as §1
[3] = system: HT-29; test: Antiproliferative activity against human HT-29 cells by MTT assay; format: functional, cell-based; summary of the method: as §1
[4] = system: Vero; test: Antiproliferative activity against African green monkey Vero cells by MTT assay; format: cell-based; details: Chlorocebus sabaeus; summary of the method: as §1

| Structure (SMILES) | IC50 [1] [nM] | IC50 [2] [nM] | IC50 [3] [nM] | IC50 [4] [nM] |
| --- | --- | --- | --- | --- |
| CO[C@H]1[C@@H](O)[C@H](C)O[C@@H](O[C@H]2CC[C@@]3(C)[C@H](CC[C@@H]4[C@@H]3CC[C@]3(C)[C@@H](C5=CC(=O)OC5)[C@@H](OC(C)=O)C[C@]43O)C2)[C@@H]1OC(C)=O | 100 | 30 | 100 | 300 |
| CO[C@@H]1[C@@H](O[C@@H]2O[C@H](CO)[C@@H](O)[C@H](O)[C@H]2O)[C@H](C)O[C@@H](O[C@H]2CC[C@@]3(C)[C@H](CC[C@@H]4[C@@H]3CC[C@]3(C)C(C5=CC(=O)OC5)=CC[C@]43O)C2)[C@@H]1OC(C)=O | > 10000 | > 10000 | > 10000 | > 10000 |
| CO[C@@H]1[C@@H](O[C@@H]2O[C@H](CO[C@@H]3O[C@H](CO)[C@@H](O)[C@H](O)[C@H]3O)[C@@H](O)[C@H](O)[C@H]2O)[C@H](C)O[C@@H](O[C@H]2CC[C@@]3(C)[C@H](CC[C@@H]4[C@@H]3CC[C@]3(C)[C@@H](C5=CC(=O)OC5)[C@@H](OC(C)=O)C[C@]43O)C2)[C@@H]1OC(C)=O | 1600 | 2100 | 5000 | > 10000 |
| CO[C@@H]1[C@@H](O[C@@H]2O[C@H](CO)[C@@H](O)[C@H](O)[C@H]2O)[C@H](C)O[C@@H](O[C@H]2CC[C@@]3(C)[C@H](CC[C@@H]4[C@@H]3CC[C@]3(C)[C@@H](C5=CC(=O)OC5)[C@@H](OC(C)=O)C[C@]43O)C2)[C@@H]1OC(C)=O | 1400 | 1500 | 1900 | 5800 |
| COc1cc([C@@H]2c3cc4c(cc3[C@@H](O[C@@H]3O[C@@H]5CO[C@@H](C)O[C@H]5[C@H](O)[C@H]3O)[C@H]3COC(=O)[C@H]23)OCO4)cc(OC)c1O [ETOPOSIDE] | 500 | > 10000 | 7600 | > 10000 |
| CO[C@H]1[C@@H](O)[C@H](O[C@H]2CC[C@@]3(C)[C@H](CC[C@@H]4[C@@H]3CC[C@]3(C)C(C5=CC(=O)OC5)=CC[C@]43O)C2)O[C@@H](C)[C@@H]1O[C@@H]1O[C@H](CO)[C@@H](O)[C@H](O)[C@H]1O | 700 | 300 | 800 | 2500 |
| CO[C@@H]1[C@@H](O)[C@H](O[C@H]2CC[C@@]3(C)[C@H](CC[C@@H]4[C@@H]3CC[C@]3(C)[C@@H](C5=CC(=O)OC5)[C@@H](OC(C)=O)C[C@]43O)C2)O[C@@H](C)[C@@H]1O[C@@H]1O[C@H](CO)[C@@H](O)[C@H](O)[C@H]1O | 100 | 100 | 200 | 600 |
| CO[C@@H]1[C@@H](O)[C@H](C)O[C@@H](O[C@H]2CC[C@@]3(C)[C@H](CC[C@@H]4[C@@H]3CC[C@]3(C)[C@@H](C5=CC(=O)OC5)[C@@H](OC(C)=O)C[C@]43O)C2)[C@@H]1OC(C)=O | 40 | 500 | 100 | 200 |
| CO[C@@H]1[C@@H](O)[C@H](O[C@H]2CC[C@@]3(C)[C@H](CC[C@@H]4[C@@H]3CC[C@]3(C)C(C5=CC(=O)OC5)=CC[C@]43O)C2)O[C@@H](C)[C@@H]1O[C@@H]1O[C@H](CO)[C@@H](O)[C@H](O)[C@H]1O | 700 | 1600 | 1900 | 6200 |
| CO[C@H]1[C@@H](O[C@@H]2O[C@H](CO)[C@@H](O)[C@H](O)[C@H]2O)[C@H](C)O[C@@H](O[C@H]2CC[C@@]3(C)[C@H](CC[C@@H]4[C@@H]3CC[C@]3(C)[C@@H](C5=CC(=O)OC5)[C@@H](OC(C)=O)C[C@]43O)C2)[C@@H]1OC(C)=O | 400 | 600 | 600 | 2200 |
| CO[C@H]1[C@@H](O)[C@H](O[C@H]2CC[C@@]3(C)[C@H](CC[C@@H]4[C@@H]3CC[C@]3(C)[C@@H](C5=CC(=O)OC5)[C@@H](OC(C)=O)C[C@]43O)C2)O[C@@H](C)[C@@H]1O[C@@H]1O[C@H](CO[C@@H]2O[C@H](CO)[C@@H](O)[C@H](O)[C@H]2O)[C@@H](O)[C@H](O)[C@H]1O | 400 | 600 | 1400 | 4800 |
| CO[C@@H]1[C@@H](O)[C@H](O[C@H]2CC[C@@]3(C)[C@H](CC[C@@H]4[C@@H]3CC[C@]3(C)[C@@H](C5=CC(=O)OC5)[C@@H](O)C[C@]43O)C2)O[C@@H](C)[C@@H]1O[C@@H]1O[C@H](CO)[C@@H](O)[C@H](O)[C@H]1O | 6800 | 3800 | 6400 | > 10000 |
| CO[C@H]1[C@@H](O)[C@H](O[C@H]2CC[C@@]3(C)[C@H](CC[C@@H]4[C@@H]3CC[C@]3(C)[C@@H](C5=CC(=O)OC5)[C@@H](OC(C)=O)C[C@]43O)C2)O[C@@H](C)[C@@H]1O[C@@H]1O[C@H](CO)[C@@H](O)[C@H](O)[C@H]1O | 200 | 100 | 200 | 700 |
| COc1cccc2c1C(=O)c1c(O)c3c(c(O)c1C2=O)C[C@@](O)(C(=O)CO)C[C@@H]3O[C@H]1C[C@H](N)[C@H](O)[C@H](C)O1 [DOXORUBICIN] | < 100 | 5000 | 400 | 6600 |
| CO[C@@H]1[C@@H](O)[C@H](O[C@H]2CC[C@@]3(C)[C@H](CC[C@@H]4[C@@H]3CC[C@]3(C)[C@@H](C5=CC(=O)OC5)[C@@H](OC(C)=O)C[C@]43O)C2)O[C@@H](C)[C@@H]1O[C@@H]1O[C@H](CO[C@@H]2O[C@H](CO)[C@@H](O)[C@H](O)[C@H]2O)[C@@H](O)[C@H](O)[C@H]1O | 500 | 1200 | 1600 | 6900 |
